Assay results: ChEMBL document CHEMBL1914320, “C4-alkylthiols with activity against Moraxella catarrhalis and Mycobacterium tuberculosis” (Bioorg Med Chem, 2011)
Active and inactive are the calls of the source.

Tests used:
Pseudomonas aeruginosa [1] = assay: Antibacterial activity against non-beta-lactamase producing Pseudomonas aeruginosa ATCC 27853 after 48 hrs by microdilution broth method; type: functional, organism-based
How it was run: (§1)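 Broth microdilution followed CLSI guidelines. Compound was dissolved in 95% ethanol, diluted at least 10-fold into Mueller-Hinton broth, then serially two-fold diluted from 500 to 15.6 μg/mL. Actively growing culture was added at 5 × 10^5 cells/mL. Plates ran 48 h at 37 °C, scored for visible growth at 24 and 48 h. MIC was the lowest concentration without growth. For MBC, 10 μL from each clear well was plated on MH agar. Controls were ethanol and penicillin. Triplicate.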

Moraxella catarrhalis [2] = assay: Antibacterial activity against beta-lactamase producing Moraxella catarrhalis isolate 3 at 10 ug/disc after overnight incubation by disc diffusion assay in presence of 1 mol equiv of glutathione; type: functional; settings: for zone of inhibition at 10 µg/disc: read-out: IZ
Moraxella catarrhalis [3] = assay: Antibacterial activity against beta-lactamase producing Moraxella catarrhalis isolate 5 at 10 ug/disc after overnight incubation by disc diffusion assay in presence of 1 mol equiv of glutathione; type: functional; settings: for zone of inhibition at 10 µg/disc: read-out: IZ
Moraxella catarrhalis [4] = assay: Antibacterial activity against beta-lactamase producing Moraxella catarrhalis isolate 2 at 10 ug/disc after overnight incubation by disc diffusion assay in presence of 1 mol equiv of glutathione; type: functional; settings: for zone of inhibition at 10 µg/disc: read-out: IZ
Escherichia coli [5] = assay: Antibacterial activity against non-beta-lactamase producing Escherichia coli ATCC 25922 after 48 hrs by microdilution broth method; type: functional, organism-based; how it was run: as §1
Moraxella catarrhalis [6] = assay: Antibacterial activity against beta-lactamase producing Moraxella catarrhalis isolate 1 at 10 ug/disc after overnight incubation by disc diffusion assay in presence of 1 mol equiv of glutathione; type: functional
Escherichia coli [7] = assay: Antibacterial activity against non-beta-lactamase producing Escherichia coli ATCC 25922 at 10 ug/disc after overnight incubation by disc diffusion assay; type: functional, organism-based
How it was run: (§2)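 Isolates were held at −80 °C. Five colonies were suspended in Mueller-Hinton broth to a 0.5 McFarland density and swabbed onto MH agar. Discs carried 10 μg compound, applied in methanol and dried at room temperature. Plates were incubated overnight at 37 °C, and the zone of inhibition was measured in mm from the disc edge. Controls were methanol-only and penicillin discs. Run blinded, in triplicate.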

Enterococcus faecalis [8] = assay: Antibacterial activity against non-beta-lactamase producing Enterococcus faecalis ATCC 29212 after 48 hrs by microdilution broth method; type: functional, organism-based; how it was run: as §1
Moraxella catarrhalis [9] = assay: Antibacterial activity against beta-lactamase producing Moraxella catarrhalis isolate 4 at 10 ug/disc after overnight incubation by disc diffusion assay in presence of 1 mol equiv of glutathione; type: functional; settings: for zone of inhibition at 10 µg/disc: read-out: IZ
Staphylococcus aureus [10] = assay: Antibacterial activity against non-beta-lactamase producing Staphylococcus aureus ATCC 25923 after 48 hrs by microdilution broth method; type: functional, organism-based; how it was run: as §1
Staphylococcus aureus [11] = assay: Antibacterial activity against non-beta-lactamase producing Staphylococcus aureus ATCC 25923 at 10 ug/disc after overnight incubation by disc diffusion assay; type: functional, organism-based; how it was run: as §2
Pseudomonas aeruginosa [12] = assay: Antibacterial activity against non-beta-lactamase producing Pseudomonas aeruginosa ATCC 27853 at 10 ug/disc after overnight incubation by disc diffusion assay; type: functional, organism-based; how it was run: as §2
Enterococcus faecalis [13] = assay: Antibacterial activity against non-beta-lactamase producing Enterococcus faecalis ATCC 29212 at 10 ug/disc after overnight incubation by disc diffusion assay; type: functional, organism-based; how it was run: as §2
Moraxella catarrhalis [14] = assay: Antibacterial activity against beta-lactamase producing Moraxella catarrhalis isolate 3 at 10 ug/disc after overnight incubation by disc diffusion assay; type: functional; settings: for zone of inhibition at 10 µg/disc: read-out: IZ; how it was run: as §2
Moraxella catarrhalis [15] = assay: Antibacterial activity against beta-lactamase producing Moraxella catarrhalis isolate 6 at 10 ug/disc after overnight incubation by disc diffusion assay in presence of 1 mol equiv of glutathione; type: functional; settings: for zone of inhibition at 10 µg/disc: read-out: IZ
Moraxella catarrhalis [16] = assay: Antibacterial activity against beta-lactamase producing Moraxella catarrhalis isolate 6 at 10 ug/disc after overnight incubation by disc diffusion assay; type: functional; settings: for zone of inhibition at 10 µg/disc: read-out: IZ; how it was run: as §2
Moraxella catarrhalis [17] = assay: Antibacterial activity against beta-lactamase producing Moraxella catarrhalis isolate 1 at 10 ug/disc after overnight incubation by disc diffusion assay; type: functional; how it was run: as §2
Moraxella catarrhalis [18] = assay: Antibacterial activity against beta-lactamase producing Moraxella catarrhalis isolate 2 at 10 ug/disc after overnight incubation by disc diffusion assay; type: functional; settings: for zone of inhibition at 10 µg/disc: read-out: IZ; how it was run: as §2
Moraxella catarrhalis [19] = assay: Antibacterial activity against beta-lactamase producing Moraxella catarrhalis isolate 5 at 10 ug/disc after overnight incubation by disc diffusion assay; type: functional; settings: for zone of inhibition at 10 µg/disc: read-out: IZ; how it was run: as §2
Moraxella catarrhalis [20] = assay: Antibacterial activity against beta-lactamase producing Moraxella catarrhalis isolate 4 at 10 ug/disc after overnight incubation by disc diffusion assay; type: functional; settings: read-out: IZ; how it was run: as §2
Moraxella catarrhalis [21] = assay: Antibacterial activity against beta-lactamase producing Moraxella catarrhalis isolate 4 after 48 hrs incubation by microdilution broth method; type: functional; settings: isolate 4, 48 h; how it was run: as §1
Moraxella catarrhalis [22] = assay: Antibacterial activity against beta-lactamase producing Moraxella catarrhalis isolate 1 after 48 hrs incubation by microdilution broth method; type: functional; settings: isolate 1, 48 h; how it was run: as §1
Moraxella catarrhalis [23] = assay: Antibacterial activity against beta-lactamase producing Moraxella catarrhalis isolate 5 after 48 hrs incubation by microdilution broth method; type: functional; settings: isolate 5, 48 h; how it was run: as §1
Moraxella catarrhalis [24] = assay: Antibacterial activity against beta-lactamase producing Moraxella catarrhalis isolate 3 after 48 hrs incubation by microdilution broth method; type: functional; settings: isolate 3, 48 h; how it was run: as §1
[25] = test system: Mycobacterium tuberculosis; assay: Antimycobacterial activity against wild type Mycobacterium tuberculosis H37Rv by Alamar blue assay; type: functional
Moraxella catarrhalis [26] = assay: Antibacterial activity against beta-lactamase producing Moraxella catarrhalis isolate 6 after 48 hrs incubation by microdilution broth method; type: functional; settings: isolate 6, 48 h; how it was run: as §1
Moraxella catarrhalis [27] = assay: Antibacterial activity against beta-lactamase producing Moraxella catarrhalis isolate 2 after 48 hrs incubation by microdilution broth method; type: functional; settings: isolate 2, 48 h; how it was run: as §1
Moraxella catarrhalis [28] = assay: Antibacterial activity against beta-lactamase producing Moraxella catarrhalis isolate 2 at 500 ug/ml after overnight incubation by disc diffusion assay; type: functional, organism-based
Moraxella catarrhalis [29] = assay: Antibacterial activity against beta-lactamase producing Moraxella catarrhalis isolate 3 at 500 ug/ml after overnight incubation by disc diffusion assay; type: functional, organism-based
Moraxella catarrhalis [30] = assay: Antibacterial activity against beta-lactamase producing Moraxella catarrhalis isolate 4 at 500 ug/ml after overnight incubation by disc diffusion assay; type: functional, organism-based
Moraxella catarrhalis [31] = assay: Antibacterial activity against beta-lactamase producing Moraxella catarrhalis isolate 5 at 500 ug/ml after overnight incubation by disc diffusion assay; type: functional, organism-based
Moraxella catarrhalis [32] = assay: Antibacterial activity against beta-lactamase producing Moraxella catarrhalis isolate 6 at 500 ug/ml after overnight incubation by disc diffusion assay; type: functional, organism-based
[33] = test system: Mycobacterium tuberculosis; assay: Antimycobacterial activity against wild type Mycobacterium tuberculosis H37Rv at 200 ug/ml by Alamar blue assay; type: functional, organism-based

CCC(CC)(CO)SC1CC(=O)N1 (centres undefined)
inactive: Activity (Pseudomonas aeruginosa [1]) | inhibition zone (IZ) (Moraxella catarrhalis [2]) | inhibition zone (IZ) (Moraxella catarrhalis [3]) | inhibition zone (IZ) (Moraxella catarrhalis [4]) | Activity (Escherichia coli [5]) | inhibition zone (IZ) (Moraxella catarrhalis [6]) | Activity (Escherichia coli [7]) | Activity (Enterococcus faecalis [8]) | inhibition zone (IZ) (Moraxella catarrhalis [9]) | Activity (Staphylococcus aureus [10]) | Activity (Staphylococcus aureus [11]) | Activity (Pseudomonas aeruginosa [12]) | Activity (Enterococcus faecalis [13])

CC(=O)SC1CC(=O)N1 (racemic)
19 mm: zone of inhibition at 10 µg/disc (Moraxella catarrhalis [2]) | zone of inhibition at 10 µg/disc (Moraxella catarrhalis [4]) | zone of inhibition at 10 µg/disc (Moraxella catarrhalis [15]) | zone of inhibition at 10 µg/disc (Moraxella catarrhalis [17]; read-out: IZ)
26 mm: zone of inhibition at 10 µg/disc (Moraxella catarrhalis [20])
inactive: Activity (Pseudomonas aeruginosa [1]) | Activity (Escherichia coli [5]) | Activity (Escherichia coli [7]) | Activity (Enterococcus faecalis [8]) | Activity (Staphylococcus aureus [10]) | Activity (Staphylococcus aureus [11]) | Activity (Pseudomonas aeruginosa [12]) | Activity (Enterococcus faecalis [13])
22 mm: zone of inhibition at 10 µg/disc (Moraxella catarrhalis [9])
16 mm: zone of inhibition at 10 µg/disc (Moraxella catarrhalis [6]; read-out: IZ)
20 mm: zone of inhibition at 10 µg/disc (Moraxella catarrhalis [16]) | zone of inhibition at 10 µg/disc (Moraxella catarrhalis [18])
24 mm: zone of inhibition at 10 µg/disc (Moraxella catarrhalis [3]) | zone of inhibition at 10 µg/disc (Moraxella catarrhalis [14])
28 mm: zone of inhibition at 10 µg/disc (Moraxella catarrhalis [19])

CC(=O)SC1CC(=O)N1S(=O)(=O)O (racemic)
14 mm: zone of inhibition at 10 µg/disc (Moraxella catarrhalis [9])
inactive: Activity (Pseudomonas aeruginosa [1]) | Activity (Escherichia coli [5]) | inhibition zone (IZ) (Moraxella catarrhalis [6]) | Activity (Escherichia coli [7]) | Activity (Enterococcus faecalis [8]) | Activity (Staphylococcus aureus [10]) | inhibition zone (IZ) (Moraxella catarrhalis [17]) | Activity (Staphylococcus aureus [11]) | Activity (Pseudomonas aeruginosa [12]) | Activity (Enterococcus faecalis [13])
12 mm: zone of inhibition at 10 µg/disc (Moraxella catarrhalis [2]) | zone of inhibition at 10 µg/disc (Moraxella catarrhalis [15]) | zone of inhibition at 10 µg/disc (Moraxella catarrhalis [18]) | zone of inhibition at 10 µg/disc (Moraxella catarrhalis [20])
18 mm: zone of inhibition at 10 µg/disc (Moraxella catarrhalis [3])
17 mm: zone of inhibition at 10 µg/disc (Moraxella catarrhalis [14]) | zone of inhibition at 10 µg/disc (Moraxella catarrhalis [19])
11 mm: zone of inhibition at 10 µg/disc (Moraxella catarrhalis [4]) | zone of inhibition at 10 µg/disc (Moraxella catarrhalis [16])

O=C1CC(Sc2ccc(O)cc2)N1 (racemic)
inactive: Activity (Pseudomonas aeruginosa [1]) | Activity (Escherichia coli [5]) | Activity (Escherichia coli [7]) | Activity (Enterococcus faecalis [8]) | Activity (Staphylococcus aureus [10]) | Activity (Staphylococcus aureus [11]) | Activity (Pseudomonas aeruginosa [12]) | Activity (Enterococcus faecalis [13])
< 15.6 µg/mL: MBC (Moraxella catarrhalis [21]) | MBC (Moraxella catarrhalis [23]) | MBC (Moraxella catarrhalis [24]) | MBC (Moraxella catarrhalis [26]) | MBC (Moraxella catarrhalis [27])
> 500 µg/mL: MBC (Moraxella catarrhalis [22])
> 200 µg/mL: MBC [25]

Nc1ccc(SC2CC(=O)N2S(=O)(=O)O)cc1 (racemic)
active: antibacterial activity (active/not active) (Moraxella catarrhalis [28]) | antibacterial activity (active/not active) (Moraxella catarrhalis [29]) | antibacterial activity (active/not active) (Moraxella catarrhalis [30]) | antibacterial activity (active/not active) (Moraxella catarrhalis [31]) | antibacterial activity (active/not active) (Moraxella catarrhalis [32]) | antimycobacterial activity (active/not active) [33]
inactive: Activity (Pseudomonas aeruginosa [1]) | inhibition zone (IZ) (Moraxella catarrhalis [2]) | inhibition zone (IZ) (Moraxella catarrhalis [3]) | inhibition zone (IZ) (Moraxella catarrhalis [4]) | Activity (Escherichia coli [5]) | inhibition zone (IZ) (Moraxella catarrhalis [6]) | Activity (Escherichia coli [7]) | Activity (Enterococcus faecalis [8]) | inhibition zone (IZ) (Moraxella catarrhalis [14]) | inhibition zone (IZ) (Moraxella catarrhalis [15]) | inhibition zone (IZ) (Moraxella catarrhalis [16]) | Activity (Staphylococcus aureus [10]) | inhibition zone (IZ) (Moraxella catarrhalis [17]) | inhibition zone (IZ) (Moraxella catarrhalis [18]) | inhibition zone (IZ) (Moraxella catarrhalis [19]) | Activity (Staphylococcus aureus [11]) | Activity (Pseudomonas aeruginosa [12]) | Activity (Enterococcus faecalis [13])
8 mm: zone of inhibition at 10 µg/disc (Moraxella catarrhalis [9]) | zone of inhibition at 10 µg/disc (Moraxella catarrhalis [20])
